FLuc act counter: affects firefly luciferase, flagging false hits in luciferase stimulation screens; P08659; ATPlite luciferase biochemical, luminescence, 10 min; 0 = ATP-free wells, 1 = DMSO control; activation factor at 10 µM; 200,000 tested, under 10 active; AID 1027;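 active = luciferase activation factor, scaled between plate controls, of at least 2 with compound at 10 µM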
Target sequence (P08659 whole entry, looked up): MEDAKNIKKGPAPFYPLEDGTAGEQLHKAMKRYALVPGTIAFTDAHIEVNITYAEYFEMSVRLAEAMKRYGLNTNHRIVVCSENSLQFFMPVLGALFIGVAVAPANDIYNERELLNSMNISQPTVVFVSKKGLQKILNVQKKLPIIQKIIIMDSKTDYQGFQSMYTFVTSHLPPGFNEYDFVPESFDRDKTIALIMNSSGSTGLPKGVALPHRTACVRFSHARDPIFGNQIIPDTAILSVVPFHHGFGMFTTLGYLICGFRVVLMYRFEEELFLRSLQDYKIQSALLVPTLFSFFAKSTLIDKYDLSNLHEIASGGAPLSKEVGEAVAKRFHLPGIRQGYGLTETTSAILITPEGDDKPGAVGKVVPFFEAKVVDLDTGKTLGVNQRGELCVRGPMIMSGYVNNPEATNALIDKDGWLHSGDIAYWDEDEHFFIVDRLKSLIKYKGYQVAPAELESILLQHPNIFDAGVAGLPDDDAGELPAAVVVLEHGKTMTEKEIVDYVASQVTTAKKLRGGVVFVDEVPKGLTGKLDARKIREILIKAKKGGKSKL
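Assay system – cell-free luciferase reagent · Medium – PBS-based ATP solution · Dosing – test compounds dosed from 2 mM stocks in 100% DMSO · Timing – 10 min, room temperature · Technique – light output (luminescence) · Measure – luminescence gain marking luciferase activators · Controls – No-ATP low control, compound-free enzyme-plus-ATP high control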
NF-kB neuron act: raises NF-kB expression in human neuronal cells | NF-kB reporter expression; stronger effect = higher value | fold change at 12.5 µM | 190,000 tested, 1.6% active | AID 1239; in the data active = fold change above about 3.3
STAT1 activator: STAT1 signaling activation; NIH 3T3 STAT1-luciferase reporter, IFN-gamma, luminescence; 100% = IFN-gamma alone, no compound; activation (% of control), % at 5.5 µM; 200,000 tested, 2.6% active;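 active = activation above the screen-wide mean activation plus 3 SD, cut at about 130% in these data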
APP 5'UTR act: APP 5'UTR luciferase reporter activation | SH-SY5Y APP 5'UTR luciferase reporter, luminescence; zero percent = DMSO vehicle wells | 190,000 tested, 1% active | activation, % at 2 µM;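 active = activation above a set limit, based on mean plus 3 SD of controls, cut at about 140% in these data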
FLuc inhib CS: counter-screen for luciferase assay inhibitors: firefly luciferase inhibition | inhibition, % at 10 µM | 200,000 tested, 1.5% active | ATPLite firefly luciferase biochemical luminescence, 10 min;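 active = inhibition above about 50% when tested at 10 µM, limit read from the data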
A number is an active result; 0 = inactive; - = no result shown. Sampled rows, rich in hits. Any-hit rate of the full collection: about 4.3%.

SMILES	FLuc act counter	NF-kB neuron act	STAT1 activator	APP 5'UTR act	FLuc inhib CS
C/C(=N/NC(=O)c1cnccn1)c1cccs1	0	0	135	0	0
O=C(NC(c1ccc(Cl)cc1)c1c(O)ccc2ccccc12)c1ccccc1 (stereo unspecified)	0	0	0	0	0
CN(C)c1cccc(C(=O)N/N=C/c2ccccc2F)c1	0	5	0	139	95
Cc1ccc(OCc2cn3cccnc3n2)cc1	0	0	0	0	0
COc1cccc2cc(-c3nnc(-c4ccccc4)o3)c(=O)oc12	0	0	0	138	91
O=C(CCCOc1ccc(Cl)cc1Cl)NN1CCOCC1	0	0	0	0	0
CCN(CC)c1ccc(/C=N/NC(=S)NC)c(O)c1	0	5.9	0	0	0
Cc1ccc(NC(=O)c2cncc(Br)c2)cc1S(=O)(=O)N(C)C	0	0	136	0	0
CC1CCCCC1NC(=O)CN1C(=O)CSc2cc(S(=O)(=O)N3CCCCCC3)ccc21 (stereo unspecified)	0	0	0	0	0
O=C(CSc1ccc2c(c1)OCCO2)Nc1cccnc1	0	0	0	0	0
C/C(CC(=O)Nc1cccc2c1CCCC2)=N\NC(=O)c1ccccc1N	0	0	0	0	0
O=C(OCC(=O)c1ccc[nH]1)c1ccccc1	0	0	138	0	0
CCN(CC)C(=O)Cn1nnc(-c2ccc(S(C)(=O)=O)cc2)n1	0	0	0	0	0
Cc1cnc(NC(=O)c2cncc(Br)c2)s1	0	4	136	181	0
CCN(CC)C(=O)COc1ccc(-c2ccccc2)cc1	0	0	131.9	0	0
Cc1cc(C)nc(NC(=S)Nc2ccc(Br)cc2Cl)c1	0	0	0	0	0
O=C(NC(=S)Nc1ccc(NC(=O)c2cccs2)cc1)c1cc2ccccc2o1	0	0	0	0	0
CC1(C)CC(=O)C2=C(C1)Nc1ncnn1C2c1cccs1 (stereo unspecified)	0	0	0	0	0
CCOC(=O)C1(CC2CCCCO2)CCN(Cc2cn[nH]c2-c2cccc(F)c2)CC1 (stereo unspecified)	0	0	0	0	0
c1ccc(-n2ncc3c(NCC4CCCO4)ncnc32)cc1 (stereo unspecified)	0	0	129	0	0
COc1ccc(C2=NC(c3ccccc3)CO2)cc1 (stereo unspecified)	0	0	143	0	0
Cc1nn(-c2ccccc2)c(Cl)c1/C=N/NC(=O)CNc1n[nH]c(=O)[nH]c1=O	0	0	0	0	0
O=C1CC(c2ccccc2)Sc2nc3ccccc3n21 (stereo unspecified)	0	0	131.7	167.8	0
COc1c(C)cc(C(=O)C2CCCN(C(=O)/C=C/c3ccccn3)C2)cc1C (stereo unspecified)	0	0	0	0	0
COc1cccc(Nc2nc(-c3ccc4c(c3)OCCO4)cs2)c1	0	0	148	162	0
SMILES	FLuc act counter	NF-kB neuron act	STAT1 activator	APP 5'UTR act	FLuc inhib CS
CN(CC(=O)Nc1ccccc1Cl)CC(=O)Nc1ccccc1[N+](=O)[O-]	0	0	0	0	0
C=CCNc1nc(Nc2ccccc2F)nc(OCC)n1	0	0	142	0	0
c1ccc(SCc2nc(-c3cccnc3)no2)cc1	0	0	133	0	0
O=C(COC(=O)c1ccccc1)c1ccc(Br)cc1	0	0	0	0	56
Fc1ccc(N/N=C/C=C/c2ccccc2)c(F)c1	0	0	137	0	0
C/C(=N\NC(=O)OC(C)(C)C)c1cccc([N+](=O)[O-])c1	0	0	0	0	0
N#Cc1cc2ccccc2nc1SCc1ccccn1	0	5.3	147	186	0
O=C(Nc1ccccn1)c1csc2c1CCCC2	0	3.9	137	0	0
CCc1nnc(NS(=O)(=O)c2ccc(N/C=C/C(=O)c3ccc(OC)cc3)cc2)s1	0	0	136	0	0
COc1ccc(NC(=O)c2c3c(nc4ccccc24)CCC3)cc1S(=O)(=O)N1CCOCC1	0	0	0	0	0
COC(=O)C1C(=O)c2c([nH]c(C(=O)OC3CCCC3C)c2C)CC1C (stereo unspecified)	0	0	138	157	0
Nc1ccc(Nc2ccccc2N)cc1	0	0	0	0	0
Cc1ccc2oc(-c3cccc(N)c3)nc2c1	0	8.9	0	158	88
O=C(CSc1nc(-c2ccccc2)cs1)Nc1ccccc1[N+](=O)[O-]	0	0	0	0	0
CC(=O)Nc1ccc(NC(=O)Cn2c(=O)n(-c3ccc(C)cc3)c(=O)c3oc4ccccc4c32)cc1	0	0	0	0	0
COc1ccc(C2=NN(C(C#N)c3ccc(OC)c(OC)c3)C(c3ccccc3)C2)cc1 (stereo unspecified)	0	6.1	0	155	0
COC(=O)Cc1c(O)ccn(CCc2c[nH]c3ccccc23)c1=O	0	0	0	0	0

High-throughput results (PubChem BioAssay)
